SENP7 inh = inhibitors of human SENP7 protease; 330,000 compounds, 1.5% hits; Q9BQF6; inhibition, % at 5 µM; recombinant SENP7, Z-RLRGG-aminoluciferin luminescence, 40 min;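 active = inhibition above about 50% at the single test dose, limit read from the data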
Apaf-1 inh = blocks human Apaf-1 apoptosome activity; 330,000 compounds, 0.71% hits; AID 489030; inhibition, % at 20 µM; reconstituted apoptosome caspase-3 activity, DEVD-Rh110 fluorescence; active = inhibition of at least 40% at 20 µM
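System: reconstituted apoptosome with Apaf-1, cytochrome c, caspase-9, procaspase-3, dATP; Signal: Rh110 fluorescence intensity; Schedule: 30 min compound preincubation, 50 min activation, room temperature; Reagent: cytochrome c trigger plus (Z-DEVD)2-Rh110 caspase-3 substrate.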
SENP6 inh = blocks the human protease SENP6. Q9GZR1. Recombinant SENP6 catalytic domain, aminoluciferin luminescence. inhibition, % at 10 µM. 330,000 compounds, 1.8% hits. AID 2599;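 active = inhibition above about 50% at the single tested dose, limit read from the data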
Target sequence (Q9GZR1 628-1112 limits assumed): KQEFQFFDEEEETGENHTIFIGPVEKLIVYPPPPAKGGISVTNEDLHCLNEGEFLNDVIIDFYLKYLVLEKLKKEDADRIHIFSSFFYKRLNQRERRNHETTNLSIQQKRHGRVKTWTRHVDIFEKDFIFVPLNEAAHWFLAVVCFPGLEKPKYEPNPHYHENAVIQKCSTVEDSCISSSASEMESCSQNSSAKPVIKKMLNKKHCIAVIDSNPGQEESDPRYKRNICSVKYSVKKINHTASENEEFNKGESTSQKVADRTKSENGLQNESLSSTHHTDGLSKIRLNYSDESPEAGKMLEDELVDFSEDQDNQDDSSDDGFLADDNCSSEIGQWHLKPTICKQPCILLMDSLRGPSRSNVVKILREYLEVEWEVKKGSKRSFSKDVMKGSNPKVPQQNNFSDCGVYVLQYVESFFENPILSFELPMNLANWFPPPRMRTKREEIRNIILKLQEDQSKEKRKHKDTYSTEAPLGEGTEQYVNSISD
SENP8 block-1 = blocks human SENP8 cleavage of Nedd8 substrate; inhibition, % at 20 µM; 360,000 compounds, 0.64% hits; recombinant SENP8, Nedd8 substrate fluorescence; in the data active = inhibition mostly above about 40%, no sharp cut-off; inactive = mostly below about 27%
Target sequence (Q96LD8 whole entry, looked up): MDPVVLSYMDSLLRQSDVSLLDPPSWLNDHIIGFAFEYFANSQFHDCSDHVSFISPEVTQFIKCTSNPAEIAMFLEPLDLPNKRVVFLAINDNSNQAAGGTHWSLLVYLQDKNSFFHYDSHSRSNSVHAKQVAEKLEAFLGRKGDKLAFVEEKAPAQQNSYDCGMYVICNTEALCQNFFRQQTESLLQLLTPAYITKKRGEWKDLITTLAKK
UBC13 inh = blocks human UBC13 polyubiquitin chain formation; P61088; 330,000 compounds, 0.47% hits; TR-FRET; inhibition, % at 20 µM; in the data active = inhibition above about 45%, passing the limit was not always enough
SENP8 block-2 = inhibitors of human SENP8 protease; inhibition, % at 10 µM; Q96LD8; 330,000 compounds, 1.2% hits; purified SENP8, Z-RLRGG-aminoluciferin cleavage, luminescence; in the data active = inhibition above about 50%
SENP8 confirm = human SENP8 inhibition, confirmed | AID 488912 | Recombinant SENP8, Z-RLRGG-aminoluciferin luminescence, 60 min | 6,200 compounds, 40% hits | shares compounds with SENP7 inh | inhibition, % at 12.5 µM;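 active = mean inhibition across replicates above about 50%, limit read from the data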
SENP6 conf = human SENP6 inhibition, confirmed; shares compounds with SENP7 inh; recombinant SENP6, Z-RLRGG-aminoluciferin luminescence; inhibition, % at 12.5 µM; 6,200 compounds, 58% hits
SENP7 conf = confirmation of human SENP7 protease inhibitors | AID 488917 | inhibition, % at 12.5 µM | 6,200 compounds, 69% hits | recombinant SENP7, Z-RLRGG-aminoluciferin luminescence, 40 min | shares compounds with SENP7 inh
Casp3 select = selectivity test for SENP inhibitors: human caspase-3 inhibition | shares compounds with SENP7 inh | purified caspase-3, Z-DEVD-aminoluciferin luminescence, 60 min | inhibition, % at 12.5 µM | 6,200 compounds, 60% hits;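 active = mean inhibition above about 50%, limit read from the data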
Luc interf = counter-screen for SENP inhibitors: luminescence interference; 6,200 compounds, 39% hits; inhibition, % at 12.5 µM; Pre-incubated SENP8/Z-RLRGG-aminoluciferin, luciferase luminescence interference; shares compounds with SENP7 inh;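 active = mean inhibition above about 50% when retested at one dose, limit read from the data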
Large screens that a line does not name were inactive (follow-up assays come after a bar, where shown). Hits are enriched below; roughly 3.1% of the tested compounds scored in any of these assays.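 The calls were made as follows, unless noted: active = mean inhibition above about 50% in the one-dose retest (limit read from the data); inactive = the rest.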

O=c1c2ccccc2nnn1-c1ccc(Br)cc1	none
Cc1[nH]n(-c2ccc([N+](=O)[O-])cc2)c(=O)c1C=NCCN1CCN(C(=O)c2ccc(Br)cc2)CC1	SENP7 inh 88, SENP6 inh 64 | SENP8 confirm inactive | SENP6 conf inactive | SENP7 conf inactive | Casp3 select 55 | Luc interf 56
COc1ccc(C(C(=O)Nc2ccc(F)cc2)N2CCN(C(=O)c3ccco3)CC2)cc1 (stereo not drawn)	none (no result: SENP7 inh, Apaf-1 inh, SENP6 inh, UBC13 inh, SENP8 block-2)
O=C(C1CC(c2ccccc2O)=NO1)N1CCCCC1 (stereo not drawn)	SENP7 inh 73.6 | SENP8 confirm inactive | SENP6 conf inactive | SENP7 conf inactive | Casp3 select inactive | Luc interf inactive
O=C(/C=C/c1cc(Br)ccc1F)Nc1cccnc1	none
O=C(O)c1ccc(N/N=C/c2ccc(OC(=O)c3ccccc3Cl)cc2)cc1	SENP6 inh 91, SENP8 block-2 90 | SENP8 confirm 76 | SENP6 conf 96 | SENP7 conf 98 | Casp3 select inactive | Luc interf inactive
CCOC(=O)c1c(/N=C/c2cccc([N+](=O)[O-])c2O)sc(C)c1C	none
COc1cccc(C(=O)Nc2nc(C)cs2)c1	SENP6 inh 52.3 | SENP8 confirm inactive | SENP6 conf inactive | SENP7 conf 71.5 | Casp3 select 69.3 | Luc interf 50.4
O=C(Nc1ccc2c(c1)OCCO2)C1c2ccccc2OCC(=O)N1CCc1ccccc1 (stereo not drawn)	none (no result: SENP7 inh, Apaf-1 inh, SENP6 inh, UBC13 inh, SENP8 block-2)
O=C(Nc1ccc(N2CCCCC2)cc1)c1ccccc1	SENP7 inh 90, SENP6 inh 84, SENP8 block-2 75 | SENP8 confirm inactive | SENP6 conf 85 | SENP7 conf 98 | Casp3 select 92 | Luc interf inactive
Fc1ccc2nc3[nH]c4ccccc4c3nc2c1	SENP7 inh 74, SENP6 inh 74 | SENP8 confirm inactive | SENP6 conf 53 | SENP7 conf 53 | Casp3 select 61 | Luc interf inactive
CC(CNC(=O)CC[C@H]1O[C@@H](n2cnc3c(NC(=O)c4ccccc4)ncnc32)[C@H](O)[C@@H]1O)c1ccccc1 (stereo partly drawn)	none (no result: SENP7 inh, Apaf-1 inh, SENP6 inh, UBC13 inh, SENP8 block-2)
CSc1ccccc1-c1nnc(-c2ccccc2)o1	SENP7 inh 83, SENP6 inh 84, SENP8 block-2 74 | SENP8 confirm 66 | SENP6 conf 81 | SENP7 conf 96 | Casp3 select 78 | Luc interf 62
O=C(CCCN1C(=O)/C(=C/c2ccccc2)SC1=S)N1CCOCC1	none
C=CCC(C(=O)OC)(C(=O)OC)c1ccc(C(F)(F)F)cc1[N+](=O)[O-]	none
O=C(Nc1nc2c(F)cc(F)cc2s1)c1ccccn1	SENP7 inh 93, SENP6 inh 70, SENP8 block-2 64 | SENP8 confirm 61 | SENP6 conf 69 | SENP7 conf inactive | Casp3 select 79 | Luc interf inactive
CCOc1ccc(N=Nc2c(=O)[nH]n3c(=O)cc(C)[nH]c23)cc1	SENP7 inh 95, SENP6 inh 96, SENP8 block-2 92 | SENP8 confirm 97 | SENP6 conf 98 | SENP7 conf 102 | Casp3 select 98 | Luc interf 93
O=C(NC(c1ccc(Cl)cc1)c1cccnc1)C1CCN(CCOc2ccc(Cl)cc2Cl)CC1 (stereo not drawn)	none (no result: SENP7 inh, Apaf-1 inh, SENP6 inh, UBC13 inh, SENP8 block-2)
Cc1[nH]n(-c2ccc([N+](=O)[O-])cc2)c(=O)c1C=NCCc1ccc(S(N)(=O)=O)cc1	none
CC(=O)Nc1ccc2nc(C3CC3)n(Cc3ccc(Cl)cc3)c(=O)c2c1	none
CCC(=O)N1CCC1(C)C(=O)Nc1ccc(OC)c(OC)c1 (stereo not drawn)	none (no result: SENP7 inh, Apaf-1 inh, SENP6 inh, UBC13 inh, SENP8 block-2)
O=c1cc(-c2cccs2)oc2ccc(Cl)cc12	SENP7 inh 50.1, SENP6 inh 55.0 | SENP8 confirm inactive | SENP6 conf inactive | SENP7 conf 50.8 | Casp3 select inactive | Luc interf inactive
COc1ccc(C(=O)Nc2ccc(C)cn2)c(OC)c1	SENP7 inh 94, SENP6 inh 90, SENP8 block-2 90 | SENP8 confirm 93 | SENP6 conf 92 | SENP7 conf 100 | Casp3 select 94 | Luc interf 91
COc1ccc2nc(NC(=O)c3ccccc3F)sc2c1	SENP7 inh 93, SENP6 inh 87, SENP8 block-2 83 | SENP8 confirm 75 | SENP6 conf 85 | SENP7 conf 98 | Casp3 select 87 | Luc interf inactive
CCNC(=O)NC(=O)COC(=O)c1ccccc1SCC(=O)NC(=O)NCC	SENP7 inh 92.5, SENP6 inh 95.1, SENP8 block-2 93.4 | SENP8 confirm 96.0 | SENP6 conf 96.3 | SENP7 conf 101.9 | Casp3 select 97.5 | Luc interf 85.3
O=c1c2ccccc2cnn1-c1ccc(Br)cc1	SENP7 inh 66.4, SENP6 inh 58.3 | SENP8 confirm inactive | SENP6 conf inactive | SENP7 conf 67.3 | Casp3 select 67.3 | Luc interf inactive
CC(=O)c1cccc(NC(=O)c2ccc(CN3CCc4ccccc4C3)cc2)c1	none
CCCC(=O)Nc1nc2ccc(OCC)cc2s1	none
Cc1cc(N2CCN(C(C(=O)NC3CCCC3)c3ccco3)CC2)c2ccccc2n1 (stereo not drawn)	none (no result: SENP7 inh, Apaf-1 inh, SENP6 inh, UBC13 inh, SENP8 block-2)
COc1ccccc1NC(=O)Nc1cccc(C(=O)O)c1	SENP6 inh 60 | SENP8 confirm 56 | SENP6 conf 52 | SENP7 conf 80 | Casp3 select 77 | Luc interf 63
C(=N\Nc1nc(-c2ccccc2)cs1)/c1cccs1	SENP6 inh 64 | SENP8 confirm 63 | SENP6 conf 65 | SENP7 conf 88 | Casp3 select inactive | Luc interf inactive
O=C1NC[C@@H](CCCCN2C[C@H](Cc3ccccc3)N(CC3CCCCC3)C(=O)C2=O)N(Cc2ccccc2)C1=O	none (no result: SENP7 inh, Apaf-1 inh, SENP6 inh, UBC13 inh, SENP8 block-2)
O=C(/C=C/Nc1cccc(F)c1)c1ccco1	SENP7 inh 73, SENP6 inh 82, SENP8 block-2 52 | SENP8 confirm inactive | SENP6 conf 72 | SENP7 conf 94 | Casp3 select 85 | Luc interf 78
Cc1ccc(SCc2nc(-c3ccccn3)no2)cc1	none
O=C(Nc1nccs1)c1cc2c(s1)CCCCC2	SENP7 inh 98.2, SENP6 inh 95.3, SENP8 block-2 94.9 | SENP8 confirm 98.0 | SENP6 conf 99.2 | SENP7 conf 102.3 | Casp3 select 96.6 | Luc interf 86.8
